# The source made the active and inactive calls.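 The calls were made as follows, unless noted: active = viability loss from added drug above about 55%, and viability with drug at most 40%, in both replicates (limit read from the data, passing the limit was not always enough); inconclusive = both conditions met in only one replicate; inactive = neither replicate meets both conditions.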
# Legend:
# [1] = SK-BR-3 cell growth inhibitors, pilot screen, 24 h, human (AID 572;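 active = viability at or below 10% of carrier control in both of two separate runs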;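 also: compound exposure lasted between 18 and 24 h rather than exactly 24 h; 100% = carrier-treated control wells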); details: SK-BR-3 viability, CellTiter-Glo luminescence, at 10 µM, stronger effect = lower value
# [2] = HUVEC growth inhibition – cell-based, human, primary screen (AID 575;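 active = viability at or below 30% in both replicate assays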;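 also: 100% = median of untreated cell wells with 0.1% DMSO on each plate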); details: HUVEC proliferation, CellTiter-Glo luminescence, 72 h; at 10 µM; stronger effect = lower value
# How it was run: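 material = primary HUVEC, no more than 12 passages | input = 1250 cells per well | controls = vehicle and MePR control wells | measured by = CTG luminescence | times = 72 h compound incubation | format = collagen-coated 384-well format | read-out = % viability vs DMSO wells | doses = single 10 µM dose, 0.1% DMSO, from 5x medium stock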
# [3] = growth inhibitors of H69AR lung tumor, primary screen, human, duplicate replicates (AID 580;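 active = viability at or under a set limit in both replicates, limit being median viability minus 3 SD, cut at about 48% in these data, passing the limit was not always enough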;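 also: 100% = mean luminescence of untreated wells and 0% = no signal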); details: H69AR lung tumor cells viability, ATP luminescence, 72 h; at 10 µM; stronger effect = lower value
# [4] = reversal of MRP1-mediated doxorubicin resistance, pilot screen, H69AR cells, doxorubicin co-treatment (AID 601); details: CellTiter-Glo, 72 h, at 10 µM; for differential viability (reversal): stronger effect = higher value
# [5] = 384-well plate pilot, post-Golgi transport modulator project, inhibition of yeast transport mutant growth (AID 636; in the data active = inhibition above about 31%); details: absorbance 615 nm, about 18 h, stronger effect = higher value
# [6] = growth suppression of yeast trafficking mutant, preliminary HTS, modulators of trafficking downstream of Golgi apparatus project, 1536-format plate, OD 615 nm (AID 637; in the data active = inhibition above about 30%); details: yeast transport mutant growth, absorbance 615 nm, 18 h; stronger effect = higher value
# [7] = H69AR cells + 2 uM doxorubicin, measured here: viability with 2 uM doxorubicin, stronger effect = lower value
# [8] = H69AR cells, compound alone cytotoxicity
SMILES,viability [1],viability [2],viability [3],differential viability (reversal) ([4]; H69AR cells + 2 uM doxorubicin),"viability [4, 7] [%]","viability [4, 8] [%]",inhibition [5],inhibition [6]
CC1Oc2ccccc2N(CC(=O)NCc2cccs2)C1=O (centres undefined),77% (inactive),98.8% (inactive),108% (inactive),13.8% (inactive),94.5,108,-6.71% (inactive),-0.91% (inactive)
CCCC(OC(=O)CN1C(=O)COc2ccccc21)C(=O)NC1CCCC1 (centres undefined),63% (inactive),107% (inactive),91.7% (inactive),1.34% (inactive),90.3,91.7,-7.12% (inactive),3.09% (inactive)
COCCCNC(=O)CCCn1c(=O)c2ccccc2n(CC(=O)Nc2c(C)cccc2C)c1=O,99% (inactive),97.6% (inactive),93.1% (inactive),4.87% (inactive),88.2,93.1,-1.69% (inactive),-1.31% (inactive)
COC(=O)c1ccccc1NC(=O)C12CCC(C)(C(=O)O1)C2(C)C (centres undefined),84% (inactive),87.6% (inactive),90.5% (inactive),13.7% (inactive),76.8,90.5,-6.58% (inactive),0% (inactive)
COc1cccc(NC(=O)c2ccccc2NS(C)(=O)=O)c1,86% (inactive),91.8% (inactive),91.9% (inactive),4.45% (inactive),87.5,91.9,-5.89% (inactive),-3.45% (inactive)
O=C(CNC(=O)c1cc2ccccc2o1)NCc1cccs1,122% (inactive),80.8% (inactive),84.4% (inactive),-4.37% (inactive),88.8,84.4,0.26% (inactive),5.74% (inactive)
Cc1cc(C(=O)COC(=O)CCc2nc3ccccc3s2)c(C)n1C,94% (inactive),116% (inactive),101% (inactive),-5.69% (inactive),107,101,-3.7% (inactive),-5.09% (inactive)
O=C(c1ccco1)N1CCN(CC2CC3C=CC2C3)CC1 (centres undefined),91% (inactive),110% (inactive),95.8% (inactive),5.7% (inactive),90.1,95.8,-1.43% (inactive),-2.13% (inactive)
Cc1ccc2[nH]c(=O)c(-c3noc(-c4ccncc4)n3)cc2c1,104% (inactive),113% (inactive),98.7% (inactive),4.67% (inactive),94,98.7,-8.11% (inactive),6.18% (inactive)
O=c1[nH]c(NCc2ccccc2)nc2c1CCCC2,87% (inactive),115% (inactive),104% (inactive),7.85% (inactive),96.5,104,-4.19% (inactive),-10% (inactive)
NC(N)=NC(=O)c1nc(Cl)c(N)nc1N,117% (inactive),86.5% (inactive),91.2% (inactive),-4.34% (inactive),95.5,91.2,-2.34% (inactive),1.67% (inactive)
C=CCNc1nnc(SC2CC(=O)N(c3ccc(OC)cc3)C2=O)s1 (centres undefined),107% (inactive),108% (inactive),103% (inactive),-8.79% (inactive),111,103,-1.92% (inactive),0.73% (inactive)
CCC[C@@H]1C[C@@H](C(=O)N[C@H]([C@@H](C)O)[C@H]2O[C@H](SC)[C@H](O)[C@@H](O)C2O)N(C)C1 (some centres undefined),128% (inactive),94.7% (inactive),89.7% (inactive),9.67% (inactive),80,89.7,0.52% (inactive),15.7% (inactive)
O=C(NCCO)c1cc2ccccc2cc1O,104% (inactive),110% (inactive),97% (inactive),-17.9% (inactive),115,97,-3.25% (inactive),4.43% (inactive)
Cc1cc(C(=O)NCc2cccnc2)no1,77% (inactive),108% (inactive),99.2% (inactive),6.27% (inactive),93,99.2,-4.52% (inactive),1.61% (inactive)
COC(=O)c1sccc1NC(=O)c1ccco1,109% (inactive),92.3% (inactive),96.3% (inactive),-5.95% (inactive),102,96.3,-6.71% (inactive),7.27% (inactive)
Nc1cc(=O)[nH]c(SCC(=O)Nc2ccc(Br)cc2)n1,96% (inactive),101% (inactive),90.5% (inactive),4.49% (inactive),86,90.5,-0.52% (inactive),-4.1% (inactive)
CCOC(=O)C1CCN(C(=O)Nc2ccc3nc(C)c(C)nc3c2)CC1,101% (inactive),109% (inactive),95.5% (inactive),15.9% (inactive),79.6,95.5,-3.87% (inactive),-1.09% (inactive)

# Source: PubChem BioAssay
